We go through 95 compounds from ChEMBL document CHEMBL4513216, “Probing the Open Global Health Chemical Diversity Library for Multistage-Active Starting Points for Next-Generation Antimalarials” (ACS Infect Dis, 2020).

The data set in a line: Toxicity liver stage against HepG2, at 10uM. The format is cell-based. Set-up: test concentration 10 uM, cell line HepG2-A16-CD81EGFP. The settings on record: human, HepG2-A16-CD81EGFP cells; read-out: INHIBITION
In outline: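 Uninfected HepG2-A16-CD81EGFP cells, 3 × 10^3 per well, 1536-well, plated on prespotted compound at 10 μM final, parasite-free screening media added to match infected plates; puromycin 10 μM positive, DMSO 0.5% negative; run in parallel with 48 h PbLuc assay at 37 °C, 5% CO2; viability by CellTiter-Glo luminescence, normalized to controls.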

On to `CN(C)C[C@@H]1C[C@@H]2CN(C(=O)Cc3cccs3)CC[C@@H]2N1C`, for which the cytotoxicity at 10 µM was 0.375%.
Take `Cc1ccc(CNCC(C)Oc2ccccn2)cc1` (stereo not given): the cytotoxicity at 10 µM is 5.4%.
Regarding `N#Cc1ccc(C(=O)N2CC(c3nc(-c4ncccn4)no3)C2)cc1`, the cytotoxicity at 10 µM is -0.713%.
The same measure for `CCC(C)[C@H](NC(=O)c1cc(Br)ccc1-n1cnnn1)C(=O)OC` (stereo not given in full): 2.58%.
The value for `CC(C(=O)NCc1ccc(F)cc1)N(C)CCN1CCOCC1` (stereo not given) was 0.247%.
For the compound `CCOc1ccc(S(=O)(=O)N(CCOC)Cc2ccncc2)cc1F`, the cytotoxicity at 10 µM came to 52.2%.
On to `CCc1ncc2c(n1)CN(C(=O)CNC(=O)C(C)C)C2`, for which the cytotoxicity at 10 µM worked out at 7.28%.
The same measure for `Cn1cc(C(=O)N2CCCC2c2ccc3c(c2)OCCO3)ccc1=O` (stereo not given): 3.92%.
`CN(Cc1noc2c1CCCC2)C(=O)Cn1cnc2ccccc2c1=O`: the cytotoxicity at 10 µM is -52.4%.
The same measure for `CCOc1ccc(C(=O)NCCCNc2ncccn2)cc1`: 11.5%.
With `CC(C)n1ccnc1C1CCN(C(=O)c2ccccc2N(C)C)CC1`, the cytotoxicity at 10 µM was 4.67%.
The value for `COc1cc(-c2nc(N)n[nH]2)cc(OC)c1OC` was -10.2%; that for `O=S(=O)(Cc1nc(C2CC2)no1)c1ccccc1F` was 8.11%.
The value for `Cc1[nH]c2ccc(C(=O)N3C[C@@H](O)[C@H](N4CCOCC4)C3)cc2c1C` was -21.3%; that for `CC(C)NC(=O)N1CCN2C(=O)OC[C@H]2C1` was 4.62%; that for `CC(C)CC(=O)NCCn1nc(C2CCNC2)c2cccnc21` (stereo not given) was -25%.
The value for `CC(=O)Nc1nc(C(=O)NC(C)c2ccc(C#N)cc2)cs1` (stereo not given) was -10.5%; that for `CO[C@@H]1CN(S(=O)(=O)c2cn(C)cn2)[C@@H]2CCCO[C@@H]21` was -125%; that for `CC(=O)N[C@@H]1CN(C(=O)c2cnccn2)C[C@H]1c1ccc(C)cc1` was 6.62%.
As to `Nc1cc2c(nn1)CCN(C(=O)c1csc(-c3cccs3)n1)C2`, the cytotoxicity at 10 µM was -1.32%.
The value for `Cc1csc(C2CCCN(C(=O)c3ccc(=O)n(C)n3)C2)n1` (stereo not given) was 6.76%.
The value for `CS(=O)(=O)N1CCC2(CC1)CN(CCn1cccn1)C(=O)CO2` was -2.79%; that for `CC(C)N(C)[C@@H]1CCN(S(C)(=O)=O)[C@H]1Cc1ccccc1` was 5.7%; that for `Cc1nccn1Cc1cccc(CNC(=O)c2ccn(C)c(=O)c2)c1` was 5.82%.
The same measure for `CCO[C@@H]1CN(S(=O)(=O)c2cn(C)cn2)[C@@H]2CCCO[C@@H]21`: -146%; for `CC(O)C1CCN(Cc2cnc3c(-c4ccccc4)cnn3c2)CC1` (stereo not given): -0.537%.
Consider `COc1ccccc1OC1CCN(Cc2cnc(N(C)C)nc2)CC1`, for which the cytotoxicity at 10 µM was -10.9%.
As for `CS(=O)(=O)NCc1cn2c(n1)CN(Cc1cccnc1)CC2`, the cytotoxicity at 10 µM was -103%.
The same measure for `Cc1noc(C)c1CN1CCC2(CC1)C(c1cnn(C)c1)CC(=O)N2C` (stereo not given): -106%; for `CC(O)C1CCN(Cc2nccn2CC(F)(F)F)CC1` (stereo not given): 4.29%.
Take `CC(CNC(=O)c1cnc[nH]1)Oc1ccc(Cl)cc1` (stereo not given): the cytotoxicity at 10 µM is -7.09%.
As for `Cc1ccc(-c2cc(CN(CC(N)=O)CC(C)C)on2)cc1`, the cytotoxicity at 10 µM worked out at 10.1%.
The same measure for `CSc1ncccc1C(=O)N(C)CCc1scnc1C`: 4.23%.
As for `Cc1occc1C(=O)N1CCC2(CCN(C(=O)c3cccnc3)C2)CC1`, the cytotoxicity at 10 µM is -88.1%.
The same measure for `O=C(NC1CCCCC1)c1nnc2ccc(N3CCOCC3)cc2n1`: 5.97%.
The same measure for `CC(C)N1CCC(C(=O)N2CCC(C(O)c3nccn3C)CC2)CC1` (stereo not given): -2.7%.
The value for `COCCn1ccnc1CN(Cc1ccccn1)Cc1sccc1C` was 2.16%; that for `c1ccc(CCN2CCn3cc(Cn4cccn4)nc3C2)cc1` was -1.98%; that for `CCC(Nc1ccc(CCN2CCOCC2)cc1)C(N)=O` (stereo not given) was 4.42%.
For the compound `O=C(c1cccc(O)c1)N1C[C@@H](CN2CCCCC2)[C@@H](CO)C1`, the cytotoxicity at 10 µM was -2.88%.
`CNS(=O)(=O)c1cccc(C(=O)N(C)Cc2ccsc2)c1`: the cytotoxicity at 10 µM worked out at 4.04%.
The same measure for `CN(C)C(=O)CNC(=O)c1ccc2c(-c3nccs3)noc2c1`: 7.19%; for `CNC(=O)c1cn[nH]c1C1(C)CCCN(Cc2ccccc2OC)C1` (stereo not given): 0.353%.
The same measure for `Cc1cncc(C2CCN(C(=O)c3ccc(-n4cccn4)nc3)CC2)n1`: -0.701%.
As for `O=C(NCCO)C1(Cc2ccccc2-c2cccnc2)CCOCC1`, the cytotoxicity at 10 µM is -31.8%.
Take `CN(C)S(=O)(=O)N1CC(c2nc(N)ncc2-c2ccc(F)cc2)C1`: the cytotoxicity at 10 µM was -4.64%.
The value for `CNC(=O)N1CC[C@@H]2CN(Cc3cccc(Cl)c3)S(=O)(=O)[C@@H]2CC1` was 0.748%.
The value for `CCC(=O)N1CCCN(C(=O)c2cc(C)cc(Br)c2O)CC1` was 7.12%; that for `CNC(=O)N1CCc2nc(C(=O)Nc3cccnc3)sc2CC1` was 1.99%; that for `Cc1noc(C)c1-c1cncc(C2CCCN2Cc2ncc[nH]2)n1` (stereo not given) was -8.89%.
As to `CCn1cnnc1CNS(=O)(=O)N1CCCC1c1ccco1` (stereo not given), the cytotoxicity at 10 µM is -141%.
The same measure for `Cc1nc(NC(=O)NCCCN2CCC(C(N)=O)CC2)sc1C`: 0.902%; for `COc1cc(Oc2ccc(C#N)cn2)ccc1CN1CCCC1`: 32.2%; for `O=C(C1CCOCC1)N1CCCC1c1cncc(CN2CCCC2)n1` (stereo not given): -0.802%.
The same measure for `COc1cc(NC(=O)NC2CCCC2)ccc1N1CCOC1=O`: -7.09%; for `CC(C)N1CCN(CCn2cnc3c(F)cccc3c2=O)CC1`: 1.64%.
As for `CS(=O)(=O)N[C@H]1CCO[C@]2(CCN(CC3CCOCC3)C2)C1`, the cytotoxicity at 10 µM is -122%.
Regarding `COCc1nc(C(=O)N2CCCC2c2cc(C)no2)cs1` (stereo not given), the cytotoxicity at 10 µM was -12.9%.
The value for `Cc1ccc(-c2snnc2C(=O)NCCCO)cc1` was 6.67%.
The same measure for `Cc1cc(F)ccc1N1CCCC(Nc2nccn3cnnc23)C1=O` (stereo not given): -6.62%.
The value for `COc1ccc(CN2CCO[C@H]3[C@H](OCCN4CCCC4)CC[C@@H]32)cc1` was 0.471%; that for `O=C(CC1CCCCC1)N1CCN(C(=O)NCc2ccccn2)CC1` was -4.02%.
On to `CN(C)Cc1cnn(-c2ccccc2C(=O)NCCC2CCCN2C)c1` (stereo not given), for which the cytotoxicity at 10 µM is 8.18%.
The same measure for `Cc1nc(C)n(CC2CCCN2c2ncnc3sccc23)n1` (stereo not given): -1.09%; for `Cc1c(CN2CCc3[nH]cnc3C2C(=O)O)[nH]c2ccc(F)cc12` (stereo not given): -4.23%; for `Cn1ccnc1CN1CCC(Cn2cc(-c3ccncc3)nn2)CC1`: -4.5%.
For `COc1cc(N2C[C@@H]3COC[C@]3(COc3cccnc3)C2)ncn1`, the cytotoxicity at 10 µM is 2.13%.
`CCCNC(=O)c1cc(-c2cnc(N3CCCC3)nc2)cn1C`: the cytotoxicity at 10 µM is -54.6%.
The same measure for `Cc1ccc2nc(CN3CCCCC3CCN3CCOCC3)cn2c1` (stereo not given): 3.28%; for `O=C(Nc1ccc(F)cc1)C1CCN(Cc2noc(C3CC3)n2)CC1`: 4.05%; for `COc1ccccc1C(=O)N1CCN(CCc2scnc2C)CC1`: 1.79%.
The same measure for `COCCn1c(CN2CCCCO2)cnc1S(=O)(=O)CC1CCCCC1`: -6.58%; for `CCn1ncnc1C(C)NC(=O)COc1ccc(Cl)cc1Cl` (stereo not given): 2.8%.
The value for `NC(=O)NCC(=O)N1CCCC(c2nccn2Cc2ccncc2)C1` (stereo not given) was 5.07%.
In the case of `CS(=O)(=O)CC(=O)NCC1OCCc2cn(CC3CC3)nc21` (stereo not given), the cytotoxicity at 10 µM was found to be 3.45%.
The value for `CCSc1ncc(CN2CCN(c3ncc(C)c(N)n3)CC2)cn1` was -4.65%; that for `Cc1cccc(-c2nc(C)nn2CC(=O)N(C)C2CC2)c1` was -19.8%; that for `NC(=O)CN1CCC2(CC1)C[C@@H](O)[C@H](c1ccccc1)NC2=O` was -23%.
Consider `O=C1CN(C(=O)c2cc(Cl)ccc2F)c2ccccc2N1`, for which the cytotoxicity at 10 µM was determined as 79.6%.
The value for `O=C(Cc1csc(-c2cccc(Cl)c2)n1)NCc1cccc(C(=O)O)c1` was -0.0616%.
The same measure for `Cc1cnn(C2CN(CC(=O)NCCOc3ccccc3)C2)c1`: -16.7%; for `CCN(CC)S(=O)(=O)CCNC(=O)c1cc2cccc(F)c2o1`: -3.12%; for `Cc1nc(N2CCN(C(=O)C3CCCC3)CC2)c2c(n1)c(C)nn2C`: 6.97%.
The value for `O=S(=O)(N1CCOCC1)N1CCC(Oc2cnccn2)CC1` was -23.3%.
Consider `Cn1ncc2c1C(COCC1CC1)CN(Cc1ccsc1)C2` (stereo not given), for which the cytotoxicity at 10 µM is -1.11%.
The same measure for `Cc1ccnc(N2Cc3cnn(Cc4ccc(F)cc4)c3C2)n1`: 3.59%; for `Cc1cc(-c2cc(F)ccc2C(=O)O)nc(C2CCCCN2C(C)C)n1` (stereo not given): -3.42%.
The same measure for `Cn1c(=O)[nH]c(=O)n2c(CC(=O)NCc3ccccc3)cnc12`: 7.77%; for `O=C(CC1CC1)N1CCn2cc(Cn3cncn3)nc2C1`: -8.87%.
The value for `Cc1cccc(CN2CCC3(CCCN(C(=O)NC(C)C)C3)C2=O)n1` (stereo not given) was 7.51%; that for `Cc1nc(NC(=O)C(C)N2CCN(c3ccccc3F)CC2)sc1C` (stereo not given) was -0.879%.
`CS(=O)(=O)CCS(=O)(=O)Cc1cc(Cl)c2c(c1)OCCCO2`: the cytotoxicity at 10 µM was -0.0261%.
The value for `Cc1ccc(CNc2ccn(CCc3ccncc3)n2)s1` was 21.8%.
As for `Cc1nc(COCc2nc3c(o2)CN(C(=O)c2ccoc2)C3)cs1`, the cytotoxicity at 10 µM is -1.95%.
The same measure for `CCCc1nc(NCCCOCC)c2c(n1)c(C)nn2CC`: 21.6%.
